Assay [1] relates to Staphylococcus aureus. Nature of the assay: Antibacterial activity against methicillin-resistant Staphylococcus aureus ATCC 33591 after 24 hrs by microtiter plate assay. The assay is classed as functional. To be noted: ATCC 33591, 24 h. In a few lines:
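Log-phase bacteria at about 5 × 10^5 cells per well in Mueller Hinton broth, 37 C, were mixed with compounds dissolved in water, 2–100 μg/mL, in duplicate. Optical density was monitored continuously. MIC was taken as the lowest concentration giving no change in optical density after 24 h. Cecropin B (25 μM) served as positive control.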

A further assay deals with Pseudomonas aeruginosa. Nature of the assay: Antibacterial activity against Pseudomonas aeruginosa ATTC 27853 after 24 hrs by microtiter plate assay. It counts as functional. To be noted: ATTC 27853, 24 h. The method, boiled down: (§1)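 Log-phase cultures grown at 37 C in Mueller Hinton broth, diluted to about 5 × 10^5 cells per well, then mixed 1:1 with compound dissolved in water. Growth followed by continuous optical density reading. MIC taken as the lowest concentration giving no OD change after 24 h at 37 C. Tested in duplicate over 2–100 μg/mL; cecropin B (25 μM) served as positive control.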

For assay [2], the system named is Corynebacterium glutamicum. Nature of the assay: Antibacterial activity against Corynebacterium glutamicum ATTC 13032 after 24 hrs by microtiter plate assay. It counts as functional. As to conditions: ATTC 13032, 24 h. The method, boiled down:
as §1

The next assay has as its system Escherichia coli. Nature of the assay: Antibacterial activity against Escherichia coli ATCC 25922 after 24 hrs by microtiter plate assay. The assay is classed as functional. As to conditions: ATCC 25922, 24 h. The method, boiled down: as §1
A further assay relates to Candida albicans. Nature of the assay: Antifungal activity against Candida albicans ATCC 10231 after 48 hrs by microscopy. It counts as functional. To be noted: ATCC 10231, 48 h. The method, boiled down:
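Yeast grown on potato dextrose agar with 2% glucose at room temperature, suspended in potato dextrose broth and counted in a Bürker chamber. Spores at 2 × 10^5/mL final were mixed with compounds dissolved in water and incubated at 37 C. MIC was the lowest concentration with no visible growth at 48 h, scored microscopically. Duplicates over 2–100 μg/mL; cecropin B (6.25 μM) as positive control.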

Assay [3] concerns Staphylococcus aureus. Nature of the assay: Antibacterial activity against Staphylococcus aureus ATTC 9144 after 24 hrs by microtiter plate assay. As to conditions: ATTC 9144, 24 h. The assay is classed as functional. In a few lines: as §1
The test system of another assay is A2058. Nature of the assay: Anticancer activity against human A2058 cells after 72 hrs by CellTiter-96 cell viability assay. It counts as functional, cell-based. As to conditions: A2058, 72 h. In a few lines: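 A-2058 melanoma cells in exponential growth were seeded, incubated 24 h at 37 C, then exposed to compounds for 72 h. Viability was read by CellTiter96 reagent, 1 h colour development, absorbance at 485 nm. Duplicates over 2–100 μg/mL; IC50 determined.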

Converted amounts (≈) assume the structure as drawn.

As for `NCCCCNC(=O)[C@@]1(O)[C@H](c2c[nH]c3cc(Br)ccc23)[C@@](O)(Cc2c[nH]c3cc(Br)ccc23)C(=O)N1CCCCN` [EUSYNSTYELAMIDE D], the MIC amounted to 20 µg/mL (≈ 28.4 µM) in the assay with Staphylococcus aureus [1]; 25 µg/mL (≈ 35.5 µM) against Pseudomonas aeruginosa; 12.5 µg/mL (≈ 17.7 µM) in assay [2]; 12.5 µg/mL (≈ 17.7 µM) against Escherichia coli; 50 µg/mL (≈ 71 µM) against Candida albicans; 12.5 µg/mL (≈ 17.7 µM) in the assay with Staphylococcus aureus [3]. In the assay on A2058, this compound displayed an IC50 of 57 µM.

For `N=C(N)NCCCCN1C(=O)[C@](O)(Cc2c[nH]c3cc(Br)ccc23)[C@@H](c2c[nH]c3cc(Br)ccc23)[C@]1(O)C(=O)NCCCCN` [EUSYNSTYELAMIDE E], the minimum inhibitory concentration (MIC) against Staphylococcus aureus [1] stood at 20 µg/mL (≈ 26.8 µM); against Pseudomonas aeruginosa, 25 µg/mL (≈ 33.5 µM); in assay [2], 12.5 µg/mL (≈ 16.7 µM); in the assay with Escherichia coli, 12.5 µg/mL (≈ 16.7 µM); against Candida albicans, 100 µg/mL (≈ 134 µM); in the assay with Staphylococcus aureus [3] it was 12.5 µg/mL (≈ 16.7 µM). Moreover, the half-maximal inhibitory concentration (IC50) in the assay on A2058 is 114 µM.

With `N=C(N)NCCCCNC(=O)[C@@]1(O)[C@H](c2c[nH]c3cc(Br)ccc23)[C@@](O)(Cc2c[nH]c3cc(Br)ccc23)C(=O)N1CCCCN` [EUSYNSTYELAMIDE F], the MIC was above 50 µg/mL with Staphylococcus aureus [1]; 12.5 µg/mL (≈ 16.7 µM) with Pseudomonas aeruginosa; 6.25 µg/mL (≈ 8.37 µM) in assay [2]; 12.5 µg/mL (≈ 16.7 µM) against Escherichia coli; 50 µg/mL (≈ 67 µM) in the assay with Candida albicans; 6.25 µg/mL (≈ 8.37 µM) in the assay on Staphylococcus aureus [3].

Values taken from ChEMBL document CHEMBL1773005, “The antibacterial ent-eusynstyelamide B and eusynstyelamides D, E, and F from the Arctic bryozoan Tegella cf. spitzbergensis” (J Nat Prod, 2011).
